In ChEMBL document CHEMBL4028889 (2017):
Calls of active or inactive are those of the source. No cut-off for these calls is given here.

Tests used:
[1] = test system: PC-12; assay: Neuroprotective activity against etoposide-induced apoptosis in rat PC12 cells assessed as increase in cell viability at 0.1 uM pretreated for 4 hrs followed by etoposide challenge measured after 48 hrs by PrestoBlue assay relative to control; type: functional, cell-based
Summary of the method: (§1)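 PC12 cells were plated at 50000/well on collagen-coated plates and left overnight. They were pretreated 4 h with compound, then given 15 μg/mL etoposide. Viability was read at 48 h by PrestoBlue (ex 560/em 590 nm). n = 3, mean ± SEM, as % viability.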

[2] = test system: PC-12; assay: Induction of autophagy in rat PC12 cells after 48 hrs by MDC staining-based flow cytometric method; type: functional, cell-based
Summary of the method: (§2)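 PC12 cells were treated for 48 h and then stained with 0.5 mM monodansylcadaverine for 30 min at 37 °C. Trypsinized cells were pooled with floating cells and resuspended in PBS/1% FBS. 10000 cells were read by flow cytometry in the FITC channel after gating out debris. MDC staining is expressed relative to vehicle.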

[3] = test system: PC-12; assay: Induction of autophagy in rat PC12 cells at 3 uM after 48 hrs by MDC staining-based flow cytometric method relative to control; type: functional; summary of the method: as §2
[4] = test system: PC-12; assay: Neuroprotective activity against etoposide-induced apoptosis in rat PC12 cells assessed as increase in Bcl2/Bax ratio at 3 uM pretreated for 4 hrs followed by etoposide challenge measured after 48 hrs by Western blot method; type: functional, cell-based
Summary of the method: (§3)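 PC12 cells were pretreated 4 h with compound before etoposide and lysed after 24 or 48 h. 50 μg protein was run on 10% SDS gel and blotted. Probes were Bcl-2 (1:1000), Bax (1:500) and actin, with HRP chemiluminescence and densitometric Bcl-2/Bax ratio. n = 2, mean ± SEM.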

[5] = test system: PC-12; assay: Neuroprotective activity against etoposide-induced apoptosis in rat PC12 cells assessed as cell viability at 0.3 uM pretreated for 4 hrs followed by etoposide challenge measured after 48 hrs by PrestoBlue assay relative to control; type: functional; conditions: read-out: Activity; summary of the method: as §1
[6] = Neuroprotective activity against etoposide-induced apoptosis in human IMR90-c4 cells assessed as increase in cell viability at 3 uM pretreated for 4 hrs followed by etoposide challenge measured after 36 hrs by PrestoBlue assay relative to control; type: functional
Summary of the method: (§4)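 IMR90-c4 iPSC-derived neurons were plated at 16000 cells/well on poly-D-lysine/laminin and matured. They were pretreated 4 h with compound, then given 15 μg/mL etoposide. Viability was read at 36 h by PrestoBlue fluorescence (ex 560/em 590 nm).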

[7] = test system: PC-12; assay: Neuroprotective activity against etoposide-induced apoptosis in rat PC12 cells assessed as cell viability at 3 uM pretreated for 4 hrs followed by etoposide challenge measured after 48 hrs by PrestoBlue assay (reference value: 52.13 +/- 1.13%); type: functional; conditions: read-out: Activity; summary of the method: as §1
[8] = Neuroprotective activity against etoposide-induced apoptosis in human IMR90-c4 cells assessed as cell viability at 3 uM pretreated for 4 hrs followed by etoposide challenge measured after 36 hrs by PrestoBlue assay relative to control; type: functional; conditions: read-out: Activity; summary of the method: as §4
[9] = test system: PC-12; assay: Induction of autophagy in rat PC12 cells assessed as increase in beclin 1 expression after 24 hrs by Western blot method; type: functional, cell-based
Summary of the method: (§5)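 PC12 lysates were taken after 24 h of compound treatment. 50 μg protein was run on 10% SDS gel and transferred to nitrocellulose. Blots were blocked in 5% BSA, probed overnight at 4 °C with beclin 1 (1:2000) and actin (1:5000), then HRP secondary. Chemiluminescence was quantified by densitometry.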

[10] = target: T1, Glutamate [NMDA] receptor (Homo sapiens) (UniProt Q05586+Q12879+Q13224+O15399+O60391+Q14957+Q8TCU5); assay: Antagonist activity at NMDA receptor in human IMR90-c4 cells assessed as decrease in NMDA-mediated reduction in cell viability at 0.1 to 30 uM by PrestoBlue assay; type: cell-based
Summary of the method: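 Neurons differentiated from IMR90-c4 iPSCs over roughly 21 days, then challenged with 500 μM NMDA. Viability was read with PrestoBlue. n = 1 with 4 technical replicates; % viability given as mean ± SEM.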

[11] = test system: PC-12; assay: Neuroprotective activity against etoposide-induced apoptosis in rat PC12 cells assessed as cell viability at 0.1 uM pretreated for 4 hrs followed by etoposide challenge measured after 48 hrs by PrestoBlue assay relative to control; type: functional; conditions: read-out: Activity; summary of the method: as §1
[12] = test system: PC-12; assay: Induction of autophagy in rat PC12 cells assessed as increase in beclin 1 expression at 0.1 uM after 24 hrs by Western blot method relative to control; type: functional; summary of the method: as §5
[13] = test system: IMR-90; assay: Neuroprotective activity against etoposide-induced apoptosis in human IMR90-c4 cells assessed as increase in cell viability at 0.1 uM pretreated for 4 hrs followed by etoposide challenge measured after 36 hrs by PrestoBlue assay relative to control; type: functional; summary of the method: as §4
[14] = test system: PC-12; assay: Neuroprotective activity against etoposide-induced apoptosis in rat PC12 cells assessed as increase in Bcl2/Bax ratio at 3 uM pretreated for 4 hrs followed by etoposide challenge measured after 24 hrs by Western blot method; type: functional; summary of the method: as §3
[15] = test system: PC-12; assay: Neuroprotective activity against etoposide-induced apoptosis in rat PC12 cells assessed as increase in Bcl2/Bax ratio at 0.1 uM pretreated for 4 hrs followed by etoposide challenge measured after 48 hrs by Western blot method; type: functional, cell-based; summary of the method: as §3
[16] = test system: PC-12; assay: Neuroprotective activity against etoposide-induced apoptosis in rat PC12 cells assessed as increase in Bcl2/Bax ratio at 0.1 uM pretreated for 4 hrs followed by etoposide challenge measured after 24 hrs by Western blot method; type: functional; summary of the method: as §3
[17] = test system: PC-12; assay: Neuroprotective activity against H2O2-induced apoptosis in rat PC12 cells assessed as increase in cell viability at 1 to 30 uM after 4 hrs by PrestoBlue assay; type: functional, cell-based
Summary of the method: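 PC12 cells were exposed to 400 μM H2O2 with compounds at 1–30 μM. Viability was measured after 4 h with PrestoBlue.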

[18] = test system: IMR90-c4; assay: Neuroprotective activity against etoposide-induced apoptosis in human IMR90-c4 cells assessed as increase in cell viability at 0.1 to 3 uM pretreated for 4 hrs followed by etoposide challenge measured after 36 hrs by PrestoBlue assay; type: functional, cell-based; summary of the method: as §4
[19] = test system: PC-12; assay: Neuroprotective activity in rat PC12 cells assessed as decrease in H2O2-induced reactive oxygen species generation at 10 uM by CellROX/DAPI-blue staining-based fluorescence microscopic method; type: functional, cell-based
Summary of the method: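 PC12 cells were grown in RPMI with 10% horse serum and 5% FBS on collagen-coated plates. ROS was induced with H2O2 and cells exposed to compound. Staining used CellROX green plus DAPI, imaged by fluorescence microscopy at 40×.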

[20] = target: T1, Glutamate [NMDA] receptor (Homo sapiens); assay: Antagonist activity at NMDA receptor in human IMR90-c4 cells assessed as decrease in NMDA-mediated reduction in cell viability at 30 uM by PrestoBlue assay; type: cell-based
Summary of the method: (§6)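 IMR90-c4 iPSCs differentiated to neurons (NSC, NPC, then 21 days maturation on poly-D-lysine/laminin). Neurons challenged with 500 μM NMDA. Viability read with PrestoBlue. n = 1 with 4 technical replicates, mean ± SEM.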

[21] = test system: IMR90-c4; assay: Neuroprotective activity against etoposide-induced apoptosis in human IMR90-c4 cells assessed as increase in cell viability at 10 to 30 uM pretreated for 4 hrs followed by etoposide challenge measured after 36 hrs by PrestoBlue assay; type: functional, cell-based
Summary of the method: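 Neurons derived from IMR90-c4 iPSCs were seeded at 16000 cells/well on poly-D-lysine/laminin and matured at 37 °C, 5% CO2. Compound pretreatment lasted 4 h before 15 μg/mL etoposide. PrestoBlue fluorescence (ex 560/em 590 nm) was read after 36 h.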

[22] = target: T1, Glutamate [NMDA] receptor (Homo sapiens); assay: Antagonist activity at NMDA receptor in human IMR90-c4 cells assessed as decrease in NMDA-mediated reduction in cell viability at 0.1 to 10 uM by PrestoBlue assay; type: cell-based; summary of the method: as §6
[23] = test system: IMR90-c4; assay: Neuroprotective activity against etoposide-induced apoptosis in human IMR90-c4 cells assessed as increase in cell viability at 3 to 30 uM pretreated for 4 hrs followed by etoposide challenge measured after 36 hrs by PrestoBlue assay; type: functional, cell-based; summary of the method: as §4
[24] = test system: PC-12; assay: Induction of autophagy in rat PC12 cells assessed as increase in beclin 1 expression at 10 uM after 24 hrs by Western blot method relative to control; type: functional; summary of the method: as §5
[25] = test system: PC-12; assay: Induction of autophagy in rat PC12 cells assessed as increase in beclin 1 expression at 3 uM after 24 hrs by Western blot method relative to control; type: functional; summary of the method: as §5
[26] = test system: PC-12; assay: Induction of autophagy in rat PC12 cells at 10 uM after 48 hrs by MDC staining-based flow cytometric method relative to control; type: functional; summary of the method: as §2
[27] = test system: SH-SY5Y; assay: Neuroprotective activity against etoposide-induced apoptosis in human SH-SY5Y cells assessed as cell viability at 3 uM pretreated for 4 hrs followed by etoposide challenge measured after 12 to 48 hrs by PrestoBlue assay relative to control; type: functional; conditions: read-out: Activity
Summary of the method: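 SH-SY5Y cells were plated at 50000/well and left overnight at 37 °C, 5% CO2. They were pretreated 4 h with compound, then given etoposide; methods give 5 μg/mL read at 48 h, while the legend states 5 μM for 12 h. PrestoBlue fluorescence (ex 560/em 590 nm).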

CCOC(=O)Nc1ccc(NCc2ccc(SC(F)(F)F)cc2)nc1N
Activity [1]: Active
Activity [2]: Dose-dependent effect
fold change (FC) [3]: 8
Activity [4]: inactive
viability at 0.3 µM [5]: 93%
Activity [6]: 71%

Nc1nc(NCc2ccc(F)cc2)ccc1NC(=O)OCCCl
viability at 3 µM [7]: 53.9%

CCCCCCOC(=O)Nc1ccc(NCc2ccc(F)cc2)nc1N
viability at 3 µM [7]: 78.5%

CCOC(=O)Nc1ccc(OCc2ccc(C(F)(F)F)cc2)nc1N
viability at 3 µM [8]: 65%
Activity [4]: inactive
Activity [9]: Dose-dependent effect

CCOC(=O)Nc1ccc(NCc2ccccc2)nc1
viability at 3 µM [7]: 67.5%

CCOC(=O)Nc1ccc(NCc2ccc(C(F)(F)F)cc2)nc1N
inhibition [10]: inactive
viability at 3 µM [7]: 68.4%
Activity [2]: Dose-dependent effect
viability at 0.1 µM [11]: 84%
Activity [12]: 18%
Activity [13]: 75 - 76%
Activity [14]: 232%
Activity [4]: inactive
Activity [15]: inactive
Activity [9]: Dose-dependent effect
Activity [16]: 159%
Activity [17]: inactive
Activity [18]: Active

CCOC(=O)Nc1ccc(NCc2ccc(C)cc2)nc1N
viability at 3 µM [7]: 136%

CCOC(=O)Nc1ccc(NCc2ccc(F)cc2)cc1N [EZOGABINE]
Activity [19]: Active
fold change (FC) [3]: 2
inhibition [20]: Active
Activity [21]: Active
Activity [14]: 64%
Activity [4]: inactive
inhibition [22]: inactive
Activity [17]: Active

C=CCOC(=O)Nc1ccc(NCc2ccc(F)cc2)nc1N
inhibition [10]: inactive
viability at 3 µM [7]: 84.9%
Activity [19]: inactive
fold change (FC) [3]: 2
Activity [14]: 150%
Activity [4]: inactive
Activity [17]: inactive

CCCOC(=O)Nc1ccc(NCc2ccc(F)cc2)nc1N
viability at 3 µM [7]: 46.7%

Nc1nc(NCc2ccc(F)cc2)ccc1NC(=O)OCc1ccccc1
Activity [1]: Active
inhibition [10]: inactive
viability at 3 µM [7]: 81.2%
Activity [19]: inactive
fold change (FC) [3]: 3
Activity [23]: Active
Activity [4]: Active
Activity [6]: 79%
Activity [17]: inactive

CCOC(=O)Nc1ccc(NCc2ccc(C)cc2)nc1
viability at 3 µM [7]: 64.3%

CCOC(=O)Nc1cnc(NCc2ccc(F)cc2)cc1C
viability at 3 µM [7]: 53.8%

CCOC(=O)Nc1ccc(NCc2ccc(Cl)cc2)nc1N
inhibition [10]: inactive
viability at 3 µM [7]: 64.3%
Activity [2]: Dose-dependent effect
fold change (FC) [3]: >5
Activity [24]: 104%
Activity [14]: inactive
Activity [25]: -20%
Activity [4]: inactive
fold change (FC) [26]: >12
Activity [17]: inactive

CCOC(=O)Nc1ccc(NCc2ccccc2C(F)(F)F)nc1N
viability at 3 µM [7]: 82.8%

CCOC(=O)Nc1ccc(NCc2ccc(F)cc2)nc1N [FLUPIRTINE]
viability at 3 µM [27]: 69%
viability at 3 µM [7]: 79.5%
Activity [19]: Active
fold change (FC) [3]: 2
inhibition [20]: Active
viability at 3 µM [8]: 70%
Activity [23]: Active
Activity [14]: 68%
Activity [25]: 32%
Activity [4]: inactive
fold change (FC) [26]: 8
inhibition [22]: inactive
Activity [17]: Active

CCOC(=O)Nc1ccc(NCCc2ccc(F)cc2)nc1N
viability at 3 µM [7]: 59.3%

CCOC(=O)Nc1ccc(NCc2ccc(C(F)(F)F)nc2)nc1N
viability at 3 µM [7]: 81.6%
viability at 0.1 µM [11]: 74%

CCOC(=O)Nc1ccc(NCc2ccc(OC(F)(F)F)cc2)nc1N
viability at 3 µM [7]: 80.6%
Activity [2]: Dose-dependent effect
viability at 0.1 µM [11]: 77%
Activity [23]: Active
Activity [4]: inactive
Activity [9]: Dose-dependent effect
